# Measurements published in ChEMBL document CHEMBL5724801, “EUbOPEN Chemogenomics Library - Multiplex” (2024).
# Values joined by “and” are separate entries in the source; they are usually repeats but may differ in a detail not shown here. Equal entries are not always repeated.
# Test system: U2OS
# Assay: Multiplex assay against U2OS
# Assay type: toxicity, cell-based
# Conditions: human, 12 h, 1 µM, compound concentration 1 uM
# How it was run: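 Compound was added to live cells that had been stained at seeding with Hoechst33342, BioTracker Green Microtubule Cytoskeleton Dye, MitoTracker Red and Annexin V Alexa Fluor 680, and imaging followed on a CQ1 microscope at 37°C and 5% CO2. CellPathfinder machine-learning gating divided cells into Hoechst high-intensity objects or normal cells, normal cells into healthy, pyknosed or fragmented nuclei, and pyknosed cells into mitotic or apoptotic. Tubulin, mitochondrial-mass and membrane-permeability phenotypes are per cents of healthy-nucleus cells.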
Compound,Population Apoptotic (%),Population Fragmented Nuclei (%),Population Healthy Nuclei (%),Population Hoechst High Intensity Objects (%),Population Membrane Permeable-Phenotype (%),Population Mitochondria Different-Phenotype (%),Population Mitotic Cells (%),Population Normal (%),Population Pyknosed Nuclei (%),Population Tubulin-Different-Phenotype (%)
COc1ccccc1N1CCN(C[C@@H](C(=O)NC(C)(C)C)c2ccccc2)CC1.Cl.Cl,73% and 66%,29% and 14%,65% and 80%,2% and 1%,5% and 7%,3% and 2%,26% and 33%,97% and 98%,5%,1% and 3%
O=c1ccc2ccc(OCCCCN3CCN(c4cccc5sccc45)CC3)cc2[nH]1 [BREXPIPRAZOLE],73% and 55%,23% and 16%,62% and 69%,6% and 2%,40% and 32%,19% and 24%,26% and 44%,93% and 97%,13% and 14%,36% and 30%

# Same assay, conditions: human, 12 h, 1 µM, compound concentration 1 uM
row,Compound,Total Cell Count
1,COc1ccccc1N1CCN(C[C@@H](C(=O)NC(C)(C)C)c2ccccc2)CC1.Cl.Cl,281 and 114
2,O=c1ccc2ccc(OCCCCN3CCN(c4cccc5sccc45)CC3)cc2[nH]1 [BREXPIPRAZOLE],178 and 126

# Same assay, conditions: human, 12 h, 10 µM, compound concentration 10 uM
Compound,Population Apoptotic (%),Population Fragmented Nuclei (%),Population Healthy Nuclei (%),Population Hoechst High Intensity Objects (%),Population Membrane Permeable-Phenotype (%),Population Mitochondria Different-Phenotype (%),Population Mitotic Cells (%),Population Normal (%),Population Pyknosed Nuclei (%),Population Tubulin-Different-Phenotype (%)
COc1ccccc1N1CCN(C[C@@H](C(=O)NC(C)(C)C)c2ccccc2)CC1.Cl.Cl,46% and 50%,35% and 17%,49% and 66%,3% and 0%,41% and 49%,41% and 56%,53% and 50%,96% and 99%,14% and 15%,41% and 64%
O=c1ccc2ccc(OCCCCN3CCN(c4cccc5sccc45)CC3)cc2[nH]1 [BREXPIPRAZOLE],86% and 82%,31% and 21%,27% and 43%,6% and 9%,57% and 53%,82% and 90%,13% and 17%,93% and 90%,41% and 35%,83% and 95%

# Same assay, conditions: human, 12 h, 10 µM, compound concentration 10 uM
row,Compound,Total Cell Count
1,COc1ccccc1N1CCN(C[C@@H](C(=O)NC(C)(C)C)c2ccccc2)CC1.Cl.Cl,226 and 102
2,O=c1ccc2ccc(OCCCCN3CCN(c4cccc5sccc45)CC3)cc2[nH]1 [BREXPIPRAZOLE],220 and 109

# Same assay, conditions: human, 24 h, 1 µM, compound concentration 1 uM
Compound,Population Apoptotic (%),Population Fragmented Nuclei (%),Population Healthy Nuclei (%),Population Hoechst High Intensity Objects (%),Population Membrane Permeable-Phenotype (%),Population Mitochondria Different-Phenotype (%),Population Mitotic Cells (%),Population Normal (%),Population Pyknosed Nuclei (%),Population Tubulin-Different-Phenotype (%)
COc1ccccc1N1CCN(C[C@@H](C(=O)NC(C)(C)C)c2ccccc2)CC1.Cl.Cl,68% and 80%,29% and 16%,62% and 75%,3,7% and 5%,1% and 6%,32% and 20%,96,8%,3% and 2%
O=c1ccc2ccc(OCCCCN3CCN(c4cccc5sccc45)CC3)cc2[nH]1 [BREXPIPRAZOLE],68% and 66%,26% and 12%,55% and 67%,3,19% and 22%,22% and 28%,31% and 33%,96,18% and 19%,18% and 16%

# Same assay, conditions: human, 24 h, 1 µM, compound concentration 1 uM
row,Compound,Total Cell Count
1,COc1ccccc1N1CCN(C[C@@H](C(=O)NC(C)(C)C)c2ccccc2)CC1.Cl.Cl,320 and 129
2,O=c1ccc2ccc(OCCCCN3CCN(c4cccc5sccc45)CC3)cc2[nH]1 [BREXPIPRAZOLE],181 and 128

# Same assay, conditions: human, 24 h, 10 µM, compound concentration 10 uM
Compound,Population Apoptotic (%),Population Fragmented Nuclei (%),Population Healthy Nuclei (%),Population Hoechst High Intensity Objects (%),Population Membrane Permeable-Phenotype (%),Population Mitochondria Different-Phenotype (%),Population Mitotic Cells (%),Population Normal (%),Population Pyknosed Nuclei (%),Population Tubulin-Different-Phenotype (%)
COc1ccccc1N1CCN(C[C@@H](C(=O)NC(C)(C)C)c2ccccc2)CC1.Cl.Cl,61% and 70%,38% and 20%,42% and 63%,5%,20% and 39%,33% and 61%,38% and 29%,94%,18% and 15%,25% and 52%
O=c1ccc2ccc(OCCCCN3CCN(c4cccc5sccc45)CC3)cc2[nH]1 [BREXPIPRAZOLE],93% and 91%,30% and 19%,25% and 26%,13% and 22%,47% and 56%,67% and 86%,6% and 8%,86% and 77%,44% and 54%,76% and 91%

# Same assay, conditions: human, 24 h, 10 µM, compound concentration 10 uM
row,Compound,Total Cell Count
1,COc1ccccc1N1CCN(C[C@@H](C(=O)NC(C)(C)C)c2ccccc2)CC1.Cl.Cl,235 and 113
2,O=c1ccc2ccc(OCCCCN3CCN(c4cccc5sccc45)CC3)cc2[nH]1 [BREXPIPRAZOLE],213 and 112

# Same assay, conditions: human, 48 h, 1 µM, compound concentration 1 uM
Compound,Population Apoptotic (%),Population Fragmented Nuclei (%),Population Healthy Nuclei (%),Population Hoechst High Intensity Objects (%),Population Membrane Permeable-Phenotype (%),Population Mitochondria Different-Phenotype (%),Population Mitotic Cells (%),Population Normal (%),Population Pyknosed Nuclei (%),Population Tubulin-Different-Phenotype (%)
COc1ccccc1N1CCN(C[C@@H](C(=O)NC(C)(C)C)c2ccccc2)CC1.Cl.Cl,78% and 83%,21% and 16%,66% and 72%,2% and 4%,5% and 7%,1% and 2%,22% and 16%,97% and 95%,11%,1% and 4%
O=c1ccc2ccc(OCCCCN3CCN(c4cccc5sccc45)CC3)cc2[nH]1 [BREXPIPRAZOLE],64% and 73%,21% and 22%,61% and 56%,4% and 2%,,12% and 31%,35% and 26%,95% and 97%,16% and 21%,8% and 18%

# Same assay, conditions: human, 48 h, 1 µM, compound concentration 1 uM
row,Compound,Total Cell Count
1,COc1ccccc1N1CCN(C[C@@H](C(=O)NC(C)(C)C)c2ccccc2)CC1.Cl.Cl,452 and 162
2,O=c1ccc2ccc(OCCCCN3CCN(c4cccc5sccc45)CC3)cc2[nH]1 [BREXPIPRAZOLE],240 and 161

# Same assay, conditions: human, 48 h, 10 µM, compound concentration 10 uM
Compound,Population Apoptotic (%),Population Fragmented Nuclei (%),Population Healthy Nuclei (%),Population Hoechst High Intensity Objects (%),Population Membrane Permeable-Phenotype (%),Population Mitochondria Different-Phenotype (%),Population Normal (%),Population Pyknosed Nuclei (%),Population Tubulin-Different-Phenotype (%),Total Cell Count
COc1ccccc1N1CCN(C[C@@H](C(=O)NC(C)(C)C)c2ccccc2)CC1.Cl.Cl,58% and 96%,33% and 18%,44% and 58%,4% and 8%,28% and 43%,30% and 29%,95% and 91%,21% and 22%,21% and 35%,271 and 121
O=c1ccc2ccc(OCCCCN3CCN(c4cccc5sccc45)CC3)cc2[nH]1 [BREXPIPRAZOLE],96% and 100%,45% and 29%,12% and 14%,26% and 32%,45% and 70%,30% and 90%,73% and 67%,41% and 56%,40% and 90%,215 and 105

# Same assay, conditions: human, 48 h, 10 µM, compound concentration 10 uM
row,Compound,Population Mitotic Cells (%)
1,O=c1ccc2ccc(OCCCCN3CCN(c4cccc5sccc45)CC3)cc2[nH]1 [BREXPIPRAZOLE],3% and 0%
